Source: ChEMBL document CHEMBL5385938 (J Med Chem, 2024)
Activity calls are given as the source filed them. The calls are words filed in the database; no cut-off is given here.

Legend:
[1] = Metabolic stability in pooled human hepatocytes assessed as intrinsic clearance; type: ADME, Liver, Hepatocyte; conditions: read-out: CLH
[2] = system: T47D; assay: Cytotoxicity against human T47D cells harboring PI3Kalpha H1047R mutant assessed as reduction in cell viability incubated for 72 hrs by CellTiter-Glo 2.0 luminescent cell viability assay; type: functional, cell-based
[3] = system: SK-BR-3; assay: Cytotoxicity against human SK-BR-3 cells harboring wildtype PI3Kalpha assessed as reduction in cell viability incubated for 72 hrs by CellTiter-Glo 2.0 luminescent cell viability assay; type: functional, cell-based; conditions: SK-BR-3, 72 h
[4] = molecular target: T1, Phosphatidylinositol 4,5-bisphosphate 3-kinase catalytic subunit alpha isoform (Homo sapiens, UniProt P42336, H1047R)
T1 sequence (P42336 whole entry H1047R, canonical isoform): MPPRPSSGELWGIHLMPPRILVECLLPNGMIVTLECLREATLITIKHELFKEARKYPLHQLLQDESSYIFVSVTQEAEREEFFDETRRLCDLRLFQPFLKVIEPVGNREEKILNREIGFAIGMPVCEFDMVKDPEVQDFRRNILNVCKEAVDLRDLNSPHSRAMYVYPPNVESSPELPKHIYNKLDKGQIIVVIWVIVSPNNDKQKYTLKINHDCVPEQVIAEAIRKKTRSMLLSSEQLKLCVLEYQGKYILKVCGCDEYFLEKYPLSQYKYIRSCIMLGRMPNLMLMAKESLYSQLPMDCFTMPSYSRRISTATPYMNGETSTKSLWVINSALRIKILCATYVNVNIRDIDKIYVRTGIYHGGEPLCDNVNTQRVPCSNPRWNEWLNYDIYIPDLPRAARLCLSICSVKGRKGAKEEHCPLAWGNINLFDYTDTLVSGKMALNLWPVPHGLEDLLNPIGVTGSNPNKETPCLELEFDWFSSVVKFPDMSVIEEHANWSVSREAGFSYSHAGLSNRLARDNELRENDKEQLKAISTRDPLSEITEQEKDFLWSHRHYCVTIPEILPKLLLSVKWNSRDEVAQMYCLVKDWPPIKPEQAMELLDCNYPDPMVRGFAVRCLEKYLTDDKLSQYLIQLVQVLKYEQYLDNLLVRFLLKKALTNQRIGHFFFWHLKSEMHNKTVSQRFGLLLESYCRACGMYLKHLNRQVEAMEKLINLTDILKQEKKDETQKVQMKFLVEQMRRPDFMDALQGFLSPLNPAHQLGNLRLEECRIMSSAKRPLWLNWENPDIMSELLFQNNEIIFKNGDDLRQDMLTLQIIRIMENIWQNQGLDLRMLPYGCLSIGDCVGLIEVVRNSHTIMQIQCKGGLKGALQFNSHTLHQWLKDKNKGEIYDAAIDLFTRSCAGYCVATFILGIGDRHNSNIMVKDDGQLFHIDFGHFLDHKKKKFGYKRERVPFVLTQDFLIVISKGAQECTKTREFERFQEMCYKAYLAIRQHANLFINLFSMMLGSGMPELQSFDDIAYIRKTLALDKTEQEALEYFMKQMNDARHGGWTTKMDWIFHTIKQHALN

[5] = Oral bioavailability in CD-1 mouse at 100 mg/kg measured upto 24 hrs; type: ADME, organism-based; conditions: in vivo
[6] = In vivo inhibition of AKT phosphorylation in NOD.CB17-Prkdcscid/NCrCr mouse xenografted with ER-/HER+ human HCC1954 cells harboring PI3Kalpha H1047R mutant at 60 mg/kg, ip administered as single dose and measured after 8 hrs by immunoblotting analysis relative to control; type: functional
Summary of the method: (§1)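 HCC1954 tumor-bearing mice received a single IP dose of 60 or 120 mg/kg. Tumor pAKT modulation was measured at 1 h and 8 h post dose, relative to control.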

[7] = Volume of distribution at steady state in Sprague-Dawley rat at 100 mg/kg, po or 3 mg/kg, iv measured upto 24 hrs; type: ADME, organism-based; conditions: in vivo
[8] = molecular target: T1, Phosphatidylinositol 4,5-bisphosphate 3-kinase catalytic subunit alpha isoform; assay: Inhibition of PI3Kalpha H1047R mutant (unknown origin) using PI(4,5)P2:PS as substrate incubated in presence of ATP by ADP-Glo assay
[9] = Half-life in Sprague-Dawley rat at 3 mg/kg, iv measured upto 24 hrs; type: ADME, organism-based; conditions: in vivo
[10] = system: HCC1954; assay: Antitumor activity against ER-/HER2+ human HCC1954 cells harboring endogenous PI3Kalpha H1047R mutant xenografted in NOD.CB17-Prkdcscid/NCrCr mouse assessed as tumor regression at 80 mg/kg, ip administered twice daily for 14 days relative to control; type: functional; conditions: time 14 day
Summary of the method: (§2)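 HCC1954 xenograft mice (ER-/HER2+ breast line, endogenous PI3Kα H1047R) were dosed IP for 14 days, at 100 mg/kg qd or 80 mg/kg b.i.d. Read-out was tumor growth inhibition or regression (%).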

[11] = Half-life in Beagle dog at 2 mg/kg, iv measured upto 24 hrs; type: ADME, organism-based, Canis lupus familiaris; conditions: in vivo
[12] = Drug uptake in NOD.CB17-Prkdcscid/NCrCr mouse xenografted with ER-/HER+ human HCC1954 cells harboring PI3Kalpha H1047R mutant at 60 to 120 mg/kg, ip administered as single dose and measured upto 8 hrs; type: ADME, organism-based; conditions: in vivo, dose 60-120 mg/kg
[13] = system: Mus musculus; assay: In vivo inhibition of AKT phosphorylation in NOD.CB17-Prkdcscid/NCrCr mouse xenografted with ER-/HER+ human HCC1954 cells harboring PI3Kalpha H1047R mutant at 100 to 300 mg/kg, po measured upto 8 hrs by immunoblotting analysis; type: functional, organism-based; conditions: dose 100-300 mg/kg
[14] = Oral bioavailability in Beagle dog at 10 mg/kg measured upto 24 hrs; type: ADME, organism-based, Canis lupus familiaris; conditions: in vivo
[15] = Volume of distribution at steady state in CD-1 mouse at 100 mg/kg, po or 3 mg/kg, iv measured upto 24 hrs; type: ADME, organism-based; conditions: in vivo
[16] = In vivo inhibition of AKT phosphorylation in NOD.CB17-Prkdcscid/NCrCr mouse xenografted with ER-/HER+ human HCC1954 cells harboring PI3Kalpha H1047R mutant at 120 mg/kg, ip administered as single dose and measured after 8 hrs by immunoblotting analysis relative to control; type: functional; summary of the method: as §1
[17] = system: HCC1954; assay: Antitumor activity against ER-/HER2+ human HCC1954 cells harboring endogenous PI3Kalpha H1047R mutant xenografted in NOD.CB17-Prkdcscid/NCrCr mouse assessed as tumor growth inhibition at 100 mg/kg, ip administered once a day for 14 days relative to control; type: functional; conditions: HCC1954, 336 h, time 14 day, read-out: TGI; summary of the method: as §2
[18] = Half-life in CD-1 mouse at 3 mg/kg, iv measured upto 24 hrs; type: ADME, organism-based; conditions: in vivo
[19] = Oral bioavailability in Sprague-Dawley rat at 100 mg/kg measured upto 24 hrs; type: ADME, organism-based; conditions: in vivo
[20] = Volume of distribution at steady state in Beagle dog at 10 mg/kg, po or 2 mg/kg, iv measured upto 24 hrs; type: ADME, organism-based, Canis lupus familiaris; conditions: in vivo
[21] = Selectivity ratio of IC50 for cytotoxicity against human SK-BR-3 cells harboring wild type PI3Kalpha to IC50 for cytotoxicity against human T47D cells harboring PI3Kalpha H1047R mutant; type: functional
[22] = molecular target: T1, Phosphatidylinositol 4,5-bisphosphate 3-kinase catalytic subunit alpha isoform; assay: Inhibition of recombinant N-terminal 6-His tagged full length human PI3Kalpha H1047R mutant using PIP2diC8 and PIP2:PS as substrate incubated for 1 hrs in presence of ATP by fluorescence based plate reader analysis
[23] = species on record: Homo sapiens; assay: Selectivity ratio of IC50 for inhibition of recombinant N-terminal 6-His tagged full length human wildtype PI3Kalpha to IC50 for inhibition of recombinant N-terminal 6-His tagged full length human PI3Kalpha H1047R mutant

Compound Cc1cc([C@@H](C)Nc2ccccc2C(=O)O)c2nc(N3CCCCC3)c(F)c(=O)n2c1 has a CLint scaled [1] of 862 mL/min/kg.

Compound Cc1cc([C@@H](C)Nc2ccccc2C(=O)O)c2nc(N3CC(F)(F)C3)c(C#N)c(=O)n2c1 has a CLint scaled [1] of 24 mL/min/kg, an IC50 [2] of 56 nM and an IC50 [3] of over 10000 nM.

Cc1cc(C(C)Nc2ccccc2C(=O)O)c2nc(N3CCCCC3)ncc2c1 (centres undefined) gave an IC50 [2] of over 10000 nM and an IC50 [3] of over 10000 nM.

With Cc1cc([C@@H](C)Nc2ccccc2C(=O)O)c2nc(N3CC4CC(C3)C4(F)F)c(C#N)c(=O)n2c1 the CLint scaled [1] was 39 mL/min/kg, the IC50 [2] was 71 nM and the IC50 [3] was over 10000 nM.

With Cc1ccccc1C1NC(=O)c2cc(NC3COC3)cc(NC(=O)c3csc4ccccc34)c21 (centres undefined) the IC50 [4] was at most 100 nM.

Work on Cc1cc([C@@H](C)Nc2ccccc2C(=O)O)c2nc(N3CCC(F)(F)CC3)c(C#N)c(=O)n2c1 yielded an F [5] of 48%, an inhibition in vivo at 60 mg/kg [6] of 42% and a Vdss [7] of 4.8 L/kg. For the same compound, the IC50 [8] was 73 nM, the t1/2 [9] was 3.5 h and the Activity [10] was -34%. For the same compound, the t1/2 [11] was 0.7 h, the Drug uptake [12] was “Active” and the inhibition [13] was “inactive”. For the same compound, the F [14] was 7%, the Vdss [15] was 13.6 L/kg and the inhibition in vivo at 120 mg/kg [16] was 81%. It also gave an inhibition in vivo at 100 mg/kg [17] of 88%, a t1/2 [18] of 2 h and a CLint scaled [1] of 29 mL/min/kg. For the same compound, the F [19] was 57%, the IC50 [2] was 48 nM and the Vdss [20] was 1.5 L/kg. It also gave an IC50 [3] of 8970 nM.

For Cc1cc([C@@H](C)Nc2ccccc2C(=O)O)c2nc(N3CCS(=O)(=O)CC3)c(C#N)c(=O)n2c1, the CLint scaled [1] was 5 mL/min/kg, the IC50 [2] was over 10000 nM and the IC50 [3] was over 10000 nM.

With Cc1cc([C@@H](C)Nc2ccccc2C(=O)O)c2nc(N3CC4(C3)CC(F)(F)C4)c(C#N)c(=O)n2c1 the CLint scaled [1] was 118 mL/min/kg, the IC50 [2] was over 10000 nM and the IC50 [3] was over 10000 nM.

With Cc1cc([C@@H](C)Nc2ccc(Cl)nc2C(=O)O)c2nc(N3CCC(F)(F)CC3)c(C#N)c(=O)n2c1 the IC50 [2] was 304 nM.

With Cc1cc([C@@H](C)Nc2ccccc2C(=O)O)c2nc(N3CCCCC3)c(C)c(=O)n2c1 the “Ratio IC50” value [21] was 83, the CLint scaled [1] was 340 mL/min/kg and the IC50 [2] was 120 nM. For the same compound, the IC50 [3] was over 10000 nM.

With Cc1cc([C@@H](C)Nc2ccccc2C(=O)O)c2nc(N3CCCCC3)cc(=O)n2c1 the IC50 [8] was 411 nM, the “Ratio IC50” value [21] was 9 and the CLint scaled [1] was 181 mL/min/kg. The IC50 [2] was 1110 nM and the IC50 [3] was over 10000 nM.

For Cc1cc([C@@H](C)Nc2ccccc2C(=O)O)c2oc(N3CCC(C)(C)CC3)c(C)c(=O)c2c1, the “Ratio IC50” value [21] was 57, the IC50 [2] was 160 nM and the IC50 [3] was 9080 nM.

In the case of Cc1cc([C@@H](C)Nc2cccc(F)c2C(=O)O)c2nc(N3CCC(F)(F)CC3)c(C#N)c(=O)n2c1, the IC50 [2] is reported as 566 nM.

For Cc1cc(C(C)Nc2ccccc2C(=O)O)c2nc(N3CCC(C)(C)CC3)n(C)c(=O)c2c1 (centres undefined), the “Ratio IC50” value [21] was 2, the IC50 [2] was 6240 nM and the IC50 [3] was over 10000 nM.

Compound Cc1cc([C@@H](C)Nc2ccccc2C(=O)O)c2nc(C3CCC(F)(F)CC3)c(C#N)c(=O)n2c1 has a CLint scaled [1] of 12 mL/min/kg, an IC50 [2] of 246 nM and an IC50 [3] of over 10000 nM.

For Cc1cc([C@@H](C)Nc2nccnc2C(=O)O)c2nc(N3CCC(F)(F)CC3)c(C#N)c(=O)n2c1, the IC50 [2] was 3720 nM.

Cc1cc([C@@H](C)Nc2ccccc2C(=O)O)c2oc(N3CCCCC3)cc(=O)c2c1 gave an IC50 [22] of under 500 nM and a Ratio IC50 [23] of 13.5.

For Cc1cc([C@@H](C)Nc2ccccc2C(=O)O)c2nc(N3CCCC3)c(C#N)c(=O)n2c1, the CLint scaled [1] was 78 mL/min/kg, the IC50 [2] was 135 nM and the IC50 [3] was over 10000 nM.

Cc1cc([C@@H](C)Nc2ccccc2C(=O)O)c2nc(N3CCC(C)(C)CC3)c(C#N)c(=O)n2c1 gave a CLint scaled [1] of 76 mL/min/kg, an IC50 [2] of 151 nM and an IC50 [3] of over 10000 nM.

Cc1cc([C@@H](C)Nc2ccccc2C(=O)O)c2nc(N3CCCCC3)c(C#N)c(=O)n2c1 showed a CLint scaled [1] of 79 mL/min/kg, an IC50 [2] of 86 nM and an IC50 [3] of 9940 nM.

Cc1cc([C@@H](C)Nc2cscc2C(=O)O)c2nc(N3CCC(F)(F)CC3)c(C#N)c(=O)n2c1 gave an IC50 [2] of 183 nM.

Work on Cc1cc([C@@H](C)Nc2ccc(Cl)cc2C(=O)O)c2nc(N3CCC(F)(F)CC3)c(C#N)c(=O)n2c1 yielded an IC50 [2] of 627 nM.
